{"source": "ChEMBL document CHEMBL3352189", "about": "(J Med Chem, 2014)", "key": {"[1]": {"biological_target": "Adenosine receptor A3 (Homo sapiens) (UniProt P0DMS8)", "assay": "Displacement of [125I]AB-MECA from human adenosine A3 receptor at 10 uM"}, "[2]": {"biological_target": "L-type calcium channel, benzothiazepine site (Rattus norvegicus, UniProt P22002+P27732+Q02485)", "assay": "Displacement of [3H]diltiazem from rat calcium channel L-Type benzothiazepine site at 10 uM", "type": "protein assay", "details": "probe [3H]diltiazem"}, "[3]": {"biological_target": "T1, Glutamate NMDA receptor (Rattus norvegicus) (UniProt P35439+Q00959+Q00960+Q00961+Q62645+Q8VHN2+Q9R1M7)", "assay": "Displacement of [3H]MDL 105,519 from rat NMDA receptor glycine binding site binding site at 10 uM", "type": "protein-complex assay"}, "Mus musculus [4]": {"system": "Mus musculus", "assay": "Toxicity in Venezuelan equine encephalitis virus TC83 infected C3H/HeN mouse assessed as induction of hunched posture at 40 mg/kg/day, ip BID for 4 days", "type": "organism-based", "parameters": "route intraperitoneal", "details": "in vivo, 96 h"}, "[5]": {"biological_target": "Androgen receptor (Rattus norvegicus) (UniProt P15207)", "sequence (P15207 whole entry S389L)": "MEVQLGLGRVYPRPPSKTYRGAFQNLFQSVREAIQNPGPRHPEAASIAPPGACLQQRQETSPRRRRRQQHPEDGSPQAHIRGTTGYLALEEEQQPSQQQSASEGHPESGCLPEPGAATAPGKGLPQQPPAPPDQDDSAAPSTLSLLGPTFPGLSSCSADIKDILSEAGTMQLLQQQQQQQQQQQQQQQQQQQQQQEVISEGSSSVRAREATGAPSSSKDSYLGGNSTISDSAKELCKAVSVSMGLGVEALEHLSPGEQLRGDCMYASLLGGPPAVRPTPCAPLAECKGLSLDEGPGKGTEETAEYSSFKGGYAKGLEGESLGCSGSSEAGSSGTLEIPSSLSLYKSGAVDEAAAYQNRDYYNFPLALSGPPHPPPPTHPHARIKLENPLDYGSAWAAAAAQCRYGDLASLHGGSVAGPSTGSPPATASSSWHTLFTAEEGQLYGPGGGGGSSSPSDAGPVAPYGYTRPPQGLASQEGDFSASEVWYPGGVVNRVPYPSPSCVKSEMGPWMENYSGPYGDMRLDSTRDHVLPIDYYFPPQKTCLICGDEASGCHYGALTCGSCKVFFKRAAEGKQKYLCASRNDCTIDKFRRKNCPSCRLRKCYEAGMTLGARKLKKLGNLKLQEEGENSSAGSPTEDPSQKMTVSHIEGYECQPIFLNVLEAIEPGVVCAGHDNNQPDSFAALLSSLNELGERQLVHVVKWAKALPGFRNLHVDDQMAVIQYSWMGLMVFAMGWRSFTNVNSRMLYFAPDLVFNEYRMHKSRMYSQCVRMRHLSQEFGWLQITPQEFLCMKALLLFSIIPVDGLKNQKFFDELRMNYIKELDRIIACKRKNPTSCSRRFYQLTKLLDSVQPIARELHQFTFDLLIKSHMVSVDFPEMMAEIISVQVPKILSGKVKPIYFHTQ", "assay": "Displacement of [3H]mibolerone from rat androgen receptor at 10 uM"}, "Mus musculus [6]": {"species": "Mus musculus", "assay": "Displacement of [125I]interleukin-1beta from mouse IL1 receptor at 10 uM"}, "Rattus norvegicus": {"species": "Rattus norvegicus", "assay": "Displacement of radioligand from rat sodium channel site 2 at 10 uM"}, "[7]": {"biological_target": "Beta-2 adrenergic receptor (Homo sapiens) (UniProt P07550)", "assay": "Displacement of [3H]CGP-12177 from human adrenergic beta2 receptor at 10 uM"}, "[8]": {"biological_target": "Adenosine receptor A1 (Homo sapiens) (UniProt P30542)", "sequence (P30542 whole entry)": "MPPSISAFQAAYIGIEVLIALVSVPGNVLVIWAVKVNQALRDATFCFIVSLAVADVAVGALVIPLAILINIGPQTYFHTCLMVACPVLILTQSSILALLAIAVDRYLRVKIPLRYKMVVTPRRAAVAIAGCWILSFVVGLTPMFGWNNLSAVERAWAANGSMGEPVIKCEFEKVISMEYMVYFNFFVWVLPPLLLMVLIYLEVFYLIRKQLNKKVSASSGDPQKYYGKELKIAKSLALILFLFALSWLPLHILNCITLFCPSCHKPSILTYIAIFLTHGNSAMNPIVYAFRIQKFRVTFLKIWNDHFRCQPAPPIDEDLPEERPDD", "assay": "Displacement of [3H]DPCPX from human adenosine A1 receptor at 10 uM"}, "[9]": {"biological_target": "Alpha-1A adrenergic receptor (Rattus norvegicus) (UniProt P43140)", "assay": "Displacement of [3H]prazosin from rat adrenergic alpha1A receptor at 10 uM"}, "[10]": {"biological_target": "T1, Glutamate NMDA receptor (Rattus norvegicus)", "assay": "Displacement of [3H]TCP from rat NMDA receptor phencyclidine binding site binding site at 10 uM", "type": "protein-complex assay"}, "[11]": {"system": "Venezuelan equine encephalitis virus", "assay": "Antiviral activity against Venezuelan equine encephalitis virus TrD infected in Vero 76 cells assessed as reduction in viral titer at 5 uM by crystal violet staining based microplaque assay relative to untreated control", "type": "functional, organism-based"}, "[12]": {"biological_target": "Glucocorticoid receptor (Homo sapiens) (UniProt P04150)", "assay": "Displacement of [3H]dexamethasone from human glucocorticoid receptor at 10 uM"}, "Mus musculus [13]": {"species": "Mus musculus", "assay": "Displacement of [3H]PDBu from mouse phorbol ester receptor at 10 uM"}, "[14]": {"biological_target": "L-type calcium channel, dihydropyridine site (Rattus norvegicus, UniProt P22002+P27732+Q02485)", "assay": "Displacement of [3H]nitrendipine from rat calcium channel L-Type dihydropyridine site at 10 uM", "type": "protein assay", "details": "probe [3H]nitrendipine"}, "[15]": {"biological_target": "Alpha-1D adrenergic receptor (Homo sapiens) (UniProt P25100)", "assay": "Displacement of [3H]prazosin from human adrenergic alpha1D receptor at 10 uM"}, "[16]": {"biological_target": "Estrogen receptor (Homo sapiens) (UniProt P03372)", "assay": "Displacement of [3H]estradiol from human ERalpha at 10 uM"}, "[17]": {"assay": "Plasma concentration in C57BL/6 mouse at 5 mg/kg, ip administered as single dose measured after 20 mins by LC/MS analysis based RACE assay", "type": "ADME, organism-based", "parameters": "dose 5 mg/kg, route intraperitoneal", "how_it_was_run": "(§1)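 Single intraperitoneal dose of 1, 5 or 10 mg/kg given to C57BL/6 mice, 3 mice per dose and time point, with a vehicle-control cohort. Plasma was sampled at 20 and 120 min post-dose and drug level measured by LC/MS. Each time point averaged two injections (<20% difference); values are means ± standard deviation in μM.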"}, "Mus musculus [18]": {"system": "Mus musculus", "assay": "Toxicity in Venezuelan equine encephalitis virus TC83 infected C3H/HeN mouse assessed as body weight loss at 5 mg/kg/day, ip BID for 4 days", "type": "organism-based", "parameters": "route intraperitoneal", "details": "in vivo, 96 h"}, "CYP2D6": {"biological_target": "CYP2D6 (Homo sapiens, UniProt P10635)", "sequence (P10635 whole entry)": "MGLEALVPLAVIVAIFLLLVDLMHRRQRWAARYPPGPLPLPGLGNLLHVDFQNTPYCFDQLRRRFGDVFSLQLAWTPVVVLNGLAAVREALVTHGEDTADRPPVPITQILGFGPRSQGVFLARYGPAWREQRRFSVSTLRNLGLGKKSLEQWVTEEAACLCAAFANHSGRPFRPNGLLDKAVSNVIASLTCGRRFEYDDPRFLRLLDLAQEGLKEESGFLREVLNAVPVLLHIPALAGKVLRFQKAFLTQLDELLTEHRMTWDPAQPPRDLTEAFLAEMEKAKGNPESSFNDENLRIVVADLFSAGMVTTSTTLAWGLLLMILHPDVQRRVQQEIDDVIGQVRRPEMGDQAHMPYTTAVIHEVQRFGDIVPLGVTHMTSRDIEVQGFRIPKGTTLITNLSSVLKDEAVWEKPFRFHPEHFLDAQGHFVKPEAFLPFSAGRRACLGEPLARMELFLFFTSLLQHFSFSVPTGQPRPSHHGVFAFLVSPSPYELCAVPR", "assay": "Inhibition of human CYP2D6 at 10 uM", "type": "ADME"}, "[19]": {"assay": "Chemical stability in presence of 5x DTT assessed as parent compound remaining incubated for 8 hrs", "type": "physicochemical", "details": "read-out: Stability"}, "CYP3A4": {"biological_target": "CYP3A4 (Homo sapiens, UniProt P08684)", "assay": "Inhibition of human CYP3A4 at 10 uM", "type": "ADME", "how_it_was_run": "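Human CYP inhibition run with reference inhibitors as controls: α-naphthoflavone for CYP1A2 and ketoconazole for CYP3A4.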"}, "[20]": {"biological_target": "Cysteinyl leukotriene receptor 1 (Homo sapiens) (UniProt Q9Y271)", "sequence (Q9Y271 whole entry)": "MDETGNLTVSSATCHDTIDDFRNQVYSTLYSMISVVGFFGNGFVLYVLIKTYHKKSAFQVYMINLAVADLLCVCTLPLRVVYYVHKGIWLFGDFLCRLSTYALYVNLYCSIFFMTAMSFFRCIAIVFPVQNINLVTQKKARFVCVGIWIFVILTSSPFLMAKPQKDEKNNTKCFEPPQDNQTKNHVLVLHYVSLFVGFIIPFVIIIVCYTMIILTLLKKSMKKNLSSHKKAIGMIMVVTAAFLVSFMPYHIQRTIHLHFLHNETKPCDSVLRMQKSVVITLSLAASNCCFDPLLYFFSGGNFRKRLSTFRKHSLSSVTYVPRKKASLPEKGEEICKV", "assay": "Displacement of [3H]LTD4 from human CysLT1 receptor at 10 uM"}, "[21]": {"biological_target": "Epidermal growth factor receptor (Homo sapiens) (UniProt P00533)", "sequence (P00533 whole entry)": "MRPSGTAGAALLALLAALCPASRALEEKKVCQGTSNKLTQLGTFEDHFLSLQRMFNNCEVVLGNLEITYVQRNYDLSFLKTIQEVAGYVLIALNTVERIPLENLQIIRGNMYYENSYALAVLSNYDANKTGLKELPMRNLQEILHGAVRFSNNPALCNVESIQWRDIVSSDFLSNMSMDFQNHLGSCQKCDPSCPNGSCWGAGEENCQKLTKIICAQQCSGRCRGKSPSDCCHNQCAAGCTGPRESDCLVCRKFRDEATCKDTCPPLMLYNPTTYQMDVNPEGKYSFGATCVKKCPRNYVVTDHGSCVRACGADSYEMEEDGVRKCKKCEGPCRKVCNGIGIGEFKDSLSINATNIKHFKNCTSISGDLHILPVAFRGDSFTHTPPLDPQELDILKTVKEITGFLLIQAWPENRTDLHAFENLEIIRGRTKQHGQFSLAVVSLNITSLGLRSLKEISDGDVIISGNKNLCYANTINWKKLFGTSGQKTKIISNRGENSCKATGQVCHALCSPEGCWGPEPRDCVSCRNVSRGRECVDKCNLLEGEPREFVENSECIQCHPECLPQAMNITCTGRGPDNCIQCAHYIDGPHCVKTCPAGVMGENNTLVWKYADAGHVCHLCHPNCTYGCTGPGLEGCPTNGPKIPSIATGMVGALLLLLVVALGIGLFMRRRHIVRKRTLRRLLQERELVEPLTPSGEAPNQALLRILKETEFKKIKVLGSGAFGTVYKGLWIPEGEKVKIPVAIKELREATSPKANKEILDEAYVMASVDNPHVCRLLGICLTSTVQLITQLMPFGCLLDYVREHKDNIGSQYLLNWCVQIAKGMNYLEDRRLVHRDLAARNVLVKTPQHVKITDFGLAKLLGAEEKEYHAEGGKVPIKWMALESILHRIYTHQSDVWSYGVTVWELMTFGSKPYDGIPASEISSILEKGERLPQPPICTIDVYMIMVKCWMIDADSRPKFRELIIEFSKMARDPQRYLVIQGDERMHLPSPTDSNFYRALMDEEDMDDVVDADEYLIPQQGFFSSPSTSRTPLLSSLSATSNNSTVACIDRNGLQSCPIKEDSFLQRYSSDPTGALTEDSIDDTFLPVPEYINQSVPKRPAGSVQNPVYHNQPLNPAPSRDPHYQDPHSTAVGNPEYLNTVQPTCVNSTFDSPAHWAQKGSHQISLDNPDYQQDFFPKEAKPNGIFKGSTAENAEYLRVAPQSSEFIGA", "assay": "Displacement of [125I]EGF from human EGFR at 10 uM"}, "[22]": {"biological_target": "Gamma-aminobutyric acid type B receptor subunit 1 (Homo sapiens) (UniProt Q9UBS5)", "assay": "Displacement of [3H]CGP-54626 from human GABA B1A receptor at 10 uM"}, "CYP2C9": {"biological_target": "CYP2C9 (Homo sapiens, UniProt P11712)", "assay": "Inhibition of human CYP2C9 at 10 uM", "type": "ADME"}, "Mus musculus [23]": {"system": "Mus musculus", "assay": "Toxicity in Venezuelan equine encephalitis virus TC83 infected C3H/HeN mouse assessed as induction of hunched posture at 5 mg/kg/day, ip BID for 4 days", "type": "organism-based", "parameters": "route intraperitoneal", "details": "in vivo, 96 h"}, "[24]": {"biological_target": "5-hydroxytryptamine receptor 3A (Homo sapiens) (UniProt P46098)", "assay": "Displacement of [3H]GR-65630 from human 5HT3 receptor at 10 uM"}, "[25]": {"biological_target": "Sodium-dependent noradrenaline transporter (Homo sapiens) (UniProt P23975)", "sequence (P23975 whole entry)": "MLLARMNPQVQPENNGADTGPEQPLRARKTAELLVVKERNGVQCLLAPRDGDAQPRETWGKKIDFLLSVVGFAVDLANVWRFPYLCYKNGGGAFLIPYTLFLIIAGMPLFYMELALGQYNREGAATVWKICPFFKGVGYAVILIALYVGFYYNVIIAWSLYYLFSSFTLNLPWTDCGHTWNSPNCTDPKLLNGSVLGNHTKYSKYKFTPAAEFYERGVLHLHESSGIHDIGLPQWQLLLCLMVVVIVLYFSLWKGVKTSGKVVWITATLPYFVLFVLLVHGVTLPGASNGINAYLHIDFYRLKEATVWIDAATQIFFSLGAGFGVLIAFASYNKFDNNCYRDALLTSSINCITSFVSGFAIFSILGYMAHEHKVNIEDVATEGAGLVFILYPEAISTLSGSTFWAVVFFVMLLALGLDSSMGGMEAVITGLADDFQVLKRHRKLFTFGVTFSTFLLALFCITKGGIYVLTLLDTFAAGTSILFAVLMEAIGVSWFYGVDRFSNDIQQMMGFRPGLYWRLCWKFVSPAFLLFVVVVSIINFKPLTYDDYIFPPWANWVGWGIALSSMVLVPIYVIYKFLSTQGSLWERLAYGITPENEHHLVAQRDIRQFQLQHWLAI", "assay": "Displacement of [125I]RTI-55 from human NET at 10 uM"}, "[26]": {"biological_target": "Sodium-dependent dopamine transporter (Homo sapiens) (UniProt Q01959)", "sequence (Q01959 whole entry)": "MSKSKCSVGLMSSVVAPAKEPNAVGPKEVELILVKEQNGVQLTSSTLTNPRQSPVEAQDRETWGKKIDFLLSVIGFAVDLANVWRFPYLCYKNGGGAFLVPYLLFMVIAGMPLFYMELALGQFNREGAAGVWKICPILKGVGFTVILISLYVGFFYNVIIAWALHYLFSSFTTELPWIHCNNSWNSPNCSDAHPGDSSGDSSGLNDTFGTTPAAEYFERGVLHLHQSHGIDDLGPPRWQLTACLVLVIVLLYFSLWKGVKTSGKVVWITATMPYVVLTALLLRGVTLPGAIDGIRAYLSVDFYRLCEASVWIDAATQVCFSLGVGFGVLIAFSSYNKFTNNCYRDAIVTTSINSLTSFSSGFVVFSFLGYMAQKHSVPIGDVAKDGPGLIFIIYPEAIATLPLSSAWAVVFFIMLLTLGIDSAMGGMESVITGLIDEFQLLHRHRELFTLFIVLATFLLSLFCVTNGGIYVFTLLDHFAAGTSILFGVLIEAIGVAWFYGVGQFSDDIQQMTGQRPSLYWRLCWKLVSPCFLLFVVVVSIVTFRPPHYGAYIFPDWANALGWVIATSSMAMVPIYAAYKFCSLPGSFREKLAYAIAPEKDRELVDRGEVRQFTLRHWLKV", "assay": "Displacement of [125I]RTI-55 from human DAT at 10 uM"}, "[27]": {"biological_target": "Substance-P receptor (Homo sapiens) (UniProt P25103)", "assay": "Displacement of [3H]substance P from human NK1 receptor 2 at 10 uM"}, "[28]": {"assay": "Plasma concentration in C57BL/6 mouse at 10 mg/kg, ip administered as single dose measured after 20 mins by LC/MS analysis based RACE assay", "type": "ADME, organism-based", "parameters": "dose 10 mg/kg, route intraperitoneal", "how_it_was_run": "as §1"}, "[29]": {"biological_target": "D(2) dopamine receptor (Homo sapiens) (UniProt P14416)", "assay": "Displacement of [3H]spiperone from human dopamine D2S receptor at 10 uM"}, "[30]": {"assay": "Plasma concentration in C57BL/6 mouse at 1 mg/kg, ip administered as single dose measured after 20 mins by LC/MS analysis based RACE assay", "type": "ADME, organism-based", "parameters": "dose 1 mg/kg, route intraperitoneal", "how_it_was_run": "as §1"}, "[31]": {"biological_target": "Melatonin-related receptor (Homo sapiens) (UniProt Q13585)", "assay": "Displacement of [125I]2-Iodomelatonin from human MT1 receptor at 10 uM"}, "[32]": {"biological_target": "Histamine H1 receptor (Homo sapiens) (UniProt P35367)", "assay": "Displacement of [3H]pyrilamine from human histamine H1 receptor at 10 uM"}, "Mus musculus [33]": {"system": "Mus musculus", "assay": "Toxicity in Venezuelan equine encephalitis virus TC83 infected C3H/HeN mouse assessed as induction of ruffled fur at 40 mg/kg/day, ip BID for 4 days", "type": "organism-based", "parameters": "route intraperitoneal", "details": "in vivo, 96 h"}, "[34]": {"biological_target": "D(1A) dopamine receptor (Homo sapiens) (UniProt P21728)", "sequence (P21728 whole entry)": "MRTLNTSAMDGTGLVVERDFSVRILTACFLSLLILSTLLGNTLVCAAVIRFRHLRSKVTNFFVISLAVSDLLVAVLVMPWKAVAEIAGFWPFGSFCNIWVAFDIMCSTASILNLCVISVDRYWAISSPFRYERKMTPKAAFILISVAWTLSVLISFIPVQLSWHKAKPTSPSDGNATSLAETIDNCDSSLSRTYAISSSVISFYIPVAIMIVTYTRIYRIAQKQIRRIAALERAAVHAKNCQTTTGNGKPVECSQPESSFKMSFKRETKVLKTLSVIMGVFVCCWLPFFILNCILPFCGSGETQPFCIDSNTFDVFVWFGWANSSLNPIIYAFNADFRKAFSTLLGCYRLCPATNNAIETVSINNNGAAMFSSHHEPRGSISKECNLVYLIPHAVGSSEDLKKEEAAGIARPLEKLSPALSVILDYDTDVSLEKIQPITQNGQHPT", "assay": "Displacement of [3H]SCH-23390 from human dopamine D1 receptor at 10 uM"}, "CYP2C19": {"biological_target": "CYP2C19 (Homo sapiens, UniProt P33261)", "assay": "Inhibition of human CYP2C19 at 10 uM", "type": "ADME"}}, "note": "Calls of active or inactive are those of the source. The calls are words filed in the database; no cut-off is given here."}
{"compound": "CN1CCN(C)/C(=N/c2ccc([N+](=O)[O-])cc2C(=O)Nc2ccccc2)C1", "values": [{"measurement": "inhibition", "setting": "[1]", "value": 26.7, "unit": "%"}, {"measurement": "inhibition at 10 µM", "setting": "[2]", "value": 7.06, "unit": "%"}, {"measurement": "inhibition", "setting": "[3]", "value": 12.9, "unit": "%"}, {"measurement": "Activity", "setting": "Mus musculus [4]", "value": "Non-toxic"}, {"measurement": "inhibition", "setting": "[5]", "value": 1.1, "unit": "%"}, {"measurement": "inhibition", "setting": "Mus musculus [6]", "value": 3.11, "unit": "%"}, {"measurement": "inhibition", "setting": "Rattus norvegicus", "value": 9.27, "unit": "%"}, {"measurement": "inhibition", "setting": "[7]", "value": 6.39, "unit": "%"}, {"measurement": "inhibition", "setting": "[8]", "value": 20.4, "unit": "%"}, {"measurement": "inhibition", "setting": "[9]", "value": 4.41, "unit": "%"}, {"measurement": "inhibition", "setting": "[10]", "value": 9.28, "unit": "%"}, {"measurement": "inhibition", "setting": "[11]", "value": "Active"}, {"measurement": "inhibition", "setting": "[12]", "value": 10.2, "unit": "%"}, {"measurement": "inhibition", "setting": "Mus musculus [13]", "value": 0, "unit": "%"}, {"measurement": "inhibition at 10 µM", "setting": "[14]", "value": 4.51, "unit": "%"}, {"measurement": "inhibition", "setting": "[15]", "value": -7.82, "unit": "%"}, {"measurement": "inhibition", "setting": "[16]", "value": 10, "unit": "%"}, {"measurement": "concentration at 20 min", "setting": "[17]", "value": 1450, "unit": "nM"}, {"measurement": "Activity", "setting": "Mus musculus [18]", "value": "Non-toxic"}, {"measurement": "inhibition at 10 µM", "setting": "CYP2D6", "value": 28, "unit": "%"}, {"measurement": "remaining at 8 h", "setting": "[19]", "value": 99, "unit": "%"}, {"measurement": "inhibition at 10 µM", "setting": "CYP3A4", "value": 18, "unit": "%"}, {"measurement": "inhibition", "setting": "[20]", "value": 10.9, "unit": "%"}, {"measurement": "inhibition", "setting": "[21]", "value": -2.63, "unit": "%"}, {"measurement": "inhibition", "setting": "[22]", "value": 35.9, "unit": "%"}, {"measurement": "inhibition at 10 µM", "setting": "CYP2C9", "value": 7, "unit": "%"}, {"measurement": "Activity", "setting": "Mus musculus [23]", "value": "Non-toxic"}, {"measurement": "inhibition", "setting": "[24]", "value": 1.64, "unit": "%"}, {"measurement": "inhibition", "setting": "[25]", "value": 91.1, "unit": "%"}, {"measurement": "inhibition", "setting": "[26]", "value": 10.8, "unit": "%"}, {"measurement": "inhibition", "setting": "[27]", "value": 8.19, "unit": "%"}, {"measurement": "concentration at 20 min", "setting": "[28]", "value": 2680, "unit": "nM"}, {"measurement": "inhibition", "setting": "[29]", "value": 9.08, "unit": "%"}, {"measurement": "concentration at 20 min", "setting": "[30]", "value": 200, "unit": "nM"}, {"measurement": "inhibition", "setting": "[31]", "value": 18, "unit": "%"}, {"measurement": "inhibition", "setting": "[32]", "value": 12.3, "unit": "%"}, {"measurement": "Activity", "setting": "Mus musculus [33]", "value": "Non-toxic"}, {"measurement": "inhibition", "setting": "[34]", "value": 2.65, "unit": "%"}, {"measurement": "inhibition at 10 µM", "setting": "CYP2C19", "value": 17, "unit": "%"}]}
